A selection: hits, their analogues and other compounds. The true share with any hit is near 2.6%.
PRMT1 FP inh: blocks human protein arginine methyltransferase 1. 1.3% of 370,000 active. Q99873. recombinant PRMT1, activity-based probe fluorescence polarization. AID 652257. inhibition, % at 2.79 µM;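 active means inhibition above about 21% made by adding two undisclosed values, limit read from the data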
HTRA1 inh: HTRA1 (human) protease inhibition. recombinant HTRA1, FP-rhodamine activity-based probe, fluorescence polarization. Q92743. inhibition, % at 5.96 µM. 0.5% of 340,000 active; in the data active means inhibition above about 36%;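 further: 0% = enzyme with DMSO and 100% = wells lacking enzyme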
Target sequence (Q92743 whole entry, looked up): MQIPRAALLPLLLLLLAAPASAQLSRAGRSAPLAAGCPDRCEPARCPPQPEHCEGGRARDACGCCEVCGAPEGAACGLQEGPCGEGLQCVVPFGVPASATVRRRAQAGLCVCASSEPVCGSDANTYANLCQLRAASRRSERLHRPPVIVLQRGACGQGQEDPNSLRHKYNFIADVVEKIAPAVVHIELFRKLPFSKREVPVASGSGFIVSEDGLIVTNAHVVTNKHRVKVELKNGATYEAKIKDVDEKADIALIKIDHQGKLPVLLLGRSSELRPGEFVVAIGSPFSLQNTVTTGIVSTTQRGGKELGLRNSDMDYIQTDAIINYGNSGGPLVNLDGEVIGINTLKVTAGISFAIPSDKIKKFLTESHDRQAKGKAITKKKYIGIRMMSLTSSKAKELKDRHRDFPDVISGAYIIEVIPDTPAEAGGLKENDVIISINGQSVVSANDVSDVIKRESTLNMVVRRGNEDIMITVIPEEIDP
TCR-CD3 inh: blocks the human TCR-CD3 interaction | TAMRA-labeled TCR probe fluorescence, biochemical | inhibition, % at 9.4 µM | 0.37% of 360,000 active;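 further: recombinant mutant TCR 2C K166C tagged with TAMRA read by polarization; 0% = receptor in buffer alone and 100% = receptor with positive control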
mABHD4 FP: inhibitors of mouse ABHD4. 0.54% of 370,000 active. purified mABHD4, FP-Rh probe fluorescence polarization. inhibition, % at 8.92 µM;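 active means inhibition exceeding the mean over every tested compound plus 3 SD, cut at about 30% in these data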;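 further: 0% = plate median of compound wells and 100% = S159A mutant with DMSO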
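Doses – 8.92 µM, single dose · Material – wild-type mouse ABHD4 protein · Replication – single well per compound (singlicate) · Measure – percent inhibition of probe binding, normalized to plate controls · Schedule – 45 min compound pre-incubation plus 60 min probe step, 25 °C · Detection – fluorescence polarization with parallel and perpendicular emission, 525/598 nm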
SIAE inh: human SIAE inhibition, primary screen; Q9HAT2; SIAE FP-Rh probe binding, fluorescence polarization; inhibition, % at 9.66 µM; 0.69% of 370,000 active; AID 1053197;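 active means inhibition above a cutoff: mean of compounds within the control limits plus 3 SD of those, cut at about 17% in these data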;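 further: 0% = plate median of compound wells and 100% = probe without SIAE protein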
BSA probe FL: counter-screen for TCR-CD3 interaction inhibitors: BSA probe; shares compounds with TCR-CD3 inh; TAMRA-labeled BSA probe fluorescence counterscreen; inhibition, % at 9.4 µM; 10% of 1,200 active; AID 652035; in the data active means inhibition above about 23%;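 further: 0% = buffer low control and 100% = reference high control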
TCR-CD3 conf: confirmation of human TCR-CD3 interaction inhibitors. shares compounds with TCR-CD3 inh. inhibition, % at 9.4 µM. TAMRA-labeled TCR probe fluorescence binding assay. 48% of 1,200 active. AID 652036
PRMT1 confirm: PRMT1 (human) inhibition, FP confirmation; shares compounds with PRMT1 FP inh; recombinant His-PRMT1, activity-based probe fluorescence polarization; inhibition, % at 2.79 µM; 42% of 3,300 active; AID 687036;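 active means mean inhibition across replicates above the hit cutoff derived for the earlier primary screen, cut at about 22% in these data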
Active calls of the source: *; / = no result given. Unless noted, no stated cut-off is given here; in the data, active means inhibition above about 19%; inactive means the rest.

SMILES	PRMT1 FP inh	HTRA1 inh	TCR-CD3 inh	mABHD4 FP	SIAE inh	BSA probe FL	TCR-CD3 conf	PRMT1 confirm
CCn1c(C)[n+](CCCS(=O)(=O)[O-])c2cc(Cl)c(Cl)cc21	-2	2	-6	-3	5	/	/	/
O=C(Cc1nnc(NC(=O)c2ccccc2)s1)N/N=C/c1ccco1	41*	4	19*	-15	1	-6	4	8
O=C1CC(N2CCN(S(=O)(=O)c3ccccc3F)CC2)C(=O)N1c1ccccc1F (stereo unspecified)	16	7	-3	18	1	/	/	/
COc1ccc(CC(N)c2csc(NC(=O)c3cc(C(C)(C)C)nn3Cc3ccccc3)n2)cc1 (stereo unspecified)	1	/	2	0	-14	/	/	/
O=C1CC(Nc2ccc(N3CCOCC3)cc2)C(=O)N1c1ccccc1 (stereo unspecified)	/	14	/	/	/	/	/	/
O=C(C(=O)N1CCC(CNS(=O)(=O)c2ccccc2OC(F)(F)F)CC1)c1cc2ccccc2o1	7	/	-7	3	-2	/	/	/
N#Cc1c(SCC(=O)Nc2nc3ccccc3s2)sc2c(O)cc(=O)[nH]c12	52*	-15	19*	-23	-42	-14	15	7
CCN(CC)C(=S)SCC(=O)c1ccccc1	-1	-2	0	9	7	/	/	/
N#Cc1ccc(CC(=O)c2ccccc2)[nH]c1=O	29*	28	60*	43*	7	16	9	0
O=C(NNC(=O)c1cc(-c2ccncc2)nc2ccccc12)c1ccccc1O	-1	20	28*	8	-1	-10	21*	/
COC(=O)[C@@]1(Cc2ccc(OC)cc2)[C@H]2c3cc(C(=O)N4CCCC4)n(Cc4ccc(C)o4)c3C[C@H]2CN1C(=O)c1ccccc1	39*	/	60*	3	-2	0	-3	3
O=C(O)c1ccccc1-c1ccc(C=c2sc3nc4cc(Br)cnc4n3c2=O)o1	84*	/	27*	28	6	-16	23*	25*
COc1cc(-c2nc3ccccn3c2/N=C/c2cccc(OC)c2O)ccc1O	4	5	0	11	7	/	/	/
O=C1C(=Cc2cn(-c3ccccc3)nc2-c2ccc(OCc3ccccc3)cc2)SC(=S)N1CCS(=O)(=O)O	43*	/	26*	-106	-97	1	19*	5
COc1ccc(-c2ncccc2O)cc1	2	0	-4	-7	1	/	/	/
CCCSc1nnc(NC(=O)CSc2sc3c(O)cc(=O)[nH]c3c2C#N)s1	34*	-29	31*	0	-38	-18	12	15
O=C(Nc1cccc(NC(=O)c2ccc(-c3ccc(Br)cc3)o2)c1)c1ccco1	-4	-76	56*	-56	-91	24*	44*	/
Cc1cc(/C=N/NC(N)=S)c(O)c(/C=N/NC(N)=S)c1	75*	24	25*	15	13	1	15	82*
O=C(NCc1n[nH]c(=S)n1-c1cccc(Cl)c1)c1ccc(S(=O)(=O)N2CCCC2)cc1	4	3	1	0	3	/	/	/
C[C@H](CO)N1C[C@H](C)[C@@H](CN(C)S(C)(=O)=O)Oc2ccc(N(C)C)cc2C1=O	-2	-3	11	3	5	/	/	/
O=C(N/N=C/c1c(O)n(Cc2ccco2)c(=O)[nH]c1=O)c1ccccc1	33*	14	23*	16	15	-2	20*	0
CN(CCC#N)C(=O)COC(=O)c1c2c(nc3ccccc13)/C(=C/c1ccco1)CC2	41*	19	52*	42*	20*	-14	32*	29*
C=CCOC(=O)C1=C(C)NC(SCC(=O)N(CC)CC)=C(C#N)C1c1ccccc1 (stereo unspecified)	6	-16	7	-36	4	/	/	/
CC1CCCC(C)N1S(=O)(=O)c1ccc(Cl)cc1 (stereo unspecified)	2	-1	9	-4	-2	/	/	/
Cc1ccc(NS(=O)(=O)c2ccc(Cl)c(C(=O)Nc3ccccc3-c3nc4ccccc4[nH]3)c2)cc1C	-3	-137	78*	-199	-219	18	37*	/
SMILES	PRMT1 FP inh	HTRA1 inh	TCR-CD3 inh	mABHD4 FP	SIAE inh	BSA probe FL	TCR-CD3 conf	PRMT1 confirm
COc1ccc(C(=O)OCC(=O)N2CCc3ccccc3C2)cc1OC	3	-1	2	4	2	/	/	/
CC(C)c1ccc(N2C(=O)/C(=C/N(C)C)SC2=S)cc1	26*	6	67*	-134	-88	150*	132*	20
COc1ccc(NC(=O)N(C)C[C@@H]2OCc3cn(nn3)CCCC(=O)N([C@H](C)CO)C[C@H]2C)cc1	65*	4	32*	11	10	2	1	6
CN1CCc2nc(SCC(=O)Nc3ccc(OC(F)(F)F)cc3)c(C#N)c(-c3cccs3)c2C1	40*	-3	3	-10	-9	/	/	41*
Cn1c(CNc2ccc(Cl)cc2)nc2ccccc21	1	-4	5	-3	-6	/	/	/
C/C(=N\NC(=O)c1ccc(CN2CCc3ccccc3C2)cc1)c1ccccc1O	2	8	25*	3	-3	-11	18	/
CN(/N=C/c1ccccc1Cl)c1ncc(Cl)cc1C(F)(F)F	3	3	-3	-2	-2	/	/	/
Cc1ccc2c(c1)[C@H]1[C@H](CO2)[C@H](c2ccccc2)[C@]2(C)C(=O)N(Cc3ccc(F)cc3)CC(=O)N12	38*	-30	0	-11	-6	/	/	11
CN1CCN(C(c2ccc(C(F)(F)F)cc2)c2cc(Cl)c3cccnc3c2O)CC1 (stereo unspecified)	-5	/	-2	-7	7	/	/	/
CC1(C(=O)CSc2nc3ccccc3[nH]2)CCC(=O)O1 (stereo unspecified)	60*	-3	0	-2	4	/	/	41*
O=C1C(Cl)=C(N2CCCCCC2)C(=O)N1c1ccc(Cl)cc1	11	-22	-3	3	-3	/	/	/
CC(=O)Nc1cc(-c2ccccc2N(C)C)cn2c(-c3ccc(S(C)(=O)=O)cc3)cnc12	107*	/	31*	17	15	6	14	20
O=c1nc2c(O)cccn2c2c1c(=O)[nH]c1ccccc12	34*	17	54*	0	3	-11	13	34*
CC(=O)c1ccc2ccccc2c1OC(=O)c1ccncc1	0	-6	8	2	-6	/	/	/
C[C@@H]1CN([C@H](C)CO)C(=O)CCCn2cc(nn2)CO[C@H]1CN(C)S(=O)(=O)c1ccccc1	-9	-2	-3	0	-1	/	/	/
O=C1COc2ccc(C(=O)COC(=O)/C=C/c3ccc(Br)o3)cc2N1	37*	0	22*	-1	1	-2	21*	2
Nc1nnc(CC(=O)N/N=C/c2ccc(-c3ccc(Cl)cc3Cl)o2)s1	10	-22	1	-2	-9	/	/	/

Assay outcomes deposited in PubChem BioAssay by The Scripps Research Institute Molecular Screening Center.
